{"source": "paper PMC8204328", "about": "(ACS Pharmacology & Translational Science, 2021)", "key": {"lean wild-type mice": {"tested_on": "lean wild-type mice", "assay": "Upper GI motility", "assay_type": "in vivo, mouse", "in_short": "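Upper gastrointestinal motility by charcoal transit in lean wild-type mice. The CB1R agonist ACEA is given intraperitoneally at 10 mg/kg, with or without test compound. Test compound is also given without agonist to assess motility alone.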"}, "hCB1R": {"target": "hCB1R (Homo sapiens, UniProt P21554)", "sequence (P21554 whole entry)": "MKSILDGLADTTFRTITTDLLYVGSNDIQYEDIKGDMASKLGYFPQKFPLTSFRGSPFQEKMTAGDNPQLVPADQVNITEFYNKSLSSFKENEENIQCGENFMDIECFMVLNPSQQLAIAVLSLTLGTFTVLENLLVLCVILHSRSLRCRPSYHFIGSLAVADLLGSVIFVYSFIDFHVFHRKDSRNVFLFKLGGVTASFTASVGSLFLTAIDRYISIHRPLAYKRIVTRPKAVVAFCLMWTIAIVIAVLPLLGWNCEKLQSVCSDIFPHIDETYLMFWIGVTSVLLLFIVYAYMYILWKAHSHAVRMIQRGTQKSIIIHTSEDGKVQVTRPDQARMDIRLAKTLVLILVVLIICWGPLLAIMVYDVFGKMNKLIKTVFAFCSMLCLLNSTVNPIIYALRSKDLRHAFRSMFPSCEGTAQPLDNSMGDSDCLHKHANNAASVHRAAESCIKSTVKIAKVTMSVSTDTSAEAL", "assay_type": "cell-based"}, "[1]": {"settings": "acute oral 3 mg/kg, male wild-type mice; cited from earlier work"}, "mice [2]": {"tested_on": "mice", "assay": "Elevated plus maze test", "assay_type": "in vivo, mouse", "in_short": "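The elevated plus maze scores anxiety-like behavior in male wild-type mice after acute oral dosing or 28 days of daily oral dosing with test compound or reference antagonist. Mean ± SEM of 4–6 independent experiments.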"}, "mice [3]": {"tested_on": "mice", "assay": "Hyperambulatory activity in drug-naïve mice", "assay_type": "in vivo, mouse", "settings": "single oral 3 mg/kg, βArr2-KO mice and wild-type littermates"}, "[4]": {"tested_on": "M384S, I105A and M109A mutant hCB1R", "assay": "CP55,940-induced βArr2 recruitment in HEK cells expressing mutant hCB1R", "assay_type": "cell-based, human", "settings": "mutations M384S"}, "[5]": {"tested_on": "C2C12 mouse muscle myotubes", "assay": "Insulin-induced Akt-2 phosphorylation in C2C12 myotubes", "assay_type": "cell-based", "settings": "100 nM insulin; CP-55940 5 μM", "in_short": "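Cultured C2C12 mouse muscle myotubes, mock- or βArr2-siRNA-transfected, exposed to 100 nM insulin with or without the CB1R agonist CP-55940 (5 μM) and test compound (100 nM). Akt phosphorylation by Western blot, β-actin loading control, densitometry quantification; each treatment in duplicate cell aliquots.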"}}, "data": [{"smiles": "CCCCC/C=C\\C/C=C\\C/C=C\\C/C=C\\CCCC(=O)NCCCl", "note": "[ACEA, arachidonoyl chloroethylamine]", "values": [{"measurement": "inhibition of upper GI motility", "setting": "lean wild-type mice; 10 mg/kg intraperitoneal, lean wild-type mice", "value": 60, "unit": "%"}, {"measurement": "inhibition of upper GI motility, wild-type versus βArr2-KO mice", "setting": "lean wild-type mice; ACEA alone", "value": "to the same extent"}]}, {"smiles": "CN=C(NS(=O)(=O)c1ccc(Cl)cc1)N1C[C@H](c2ccccc2)C(c2ccc(Cl)cc2)=N1", "note": "[ibipinabant]", "values": [{"measurement": "bias (G/βArr)", "setting": "hCB1R", "value": "≈ 2"}, {"measurement": "brain/plasma ratio", "setting": "[1]", "value": 22, "unit": "%"}]}, {"smiles": "Cc1c(C(=O)NN2CCCCC2)nn(-c2ccc(Cl)cc2Cl)c1-c1ccc(Cl)cc1", "note": "[rimonabant]", "values": [{"measurement": "upper GI motility in the absence of CB1R agonist (in vivo inverse agonism)", "setting": "lean wild-type mice; MRI-1891 3 and 10 mg/kg", "value": "similar"}, {"measurement": "anxiogenic behavior, elevated plus maze", "setting": "mice [2]; acute oral, MRI-1891 up to 30 mg/kg, rimonabant 3 mg/kg", "value": "highly anxiogenic"}, {"measurement": "anxiogenic behavior, elevated plus maze", "setting": "mice [2]; chronic 28 days, MRI-1891 1 and 10 mg/kg/day, rimonabant 3 mg/kg/day", "value": "induced strong anxiety"}, {"measurement": "anxiogenic response, elevated plus maze", "setting": "mice [2]; single oral 3 mg/kg, βArr2-KO mice and wild-type littermates", "value": "identical, strong anxiogenic responses in both strains"}, {"measurement": "hyperambulatory activity", "setting": "mice [3]", "value": "similar, long-lasting hyperambulatory activity"}]}, {"smiles": "CCCCCCC(C)(C)c1ccc([C@@H]2C[C@H](O)CC[C@H]2CCCO)c(O)c1", "note": "[CP-55940]", "values": [{"measurement": "CP-55940-induced βArr2 recruitment at mutant hCB1R", "setting": "[4]", "value": "suppression"}, {"measurement": "effect on insulin-induced Akt-2 phosphorylation", "setting": "[5]", "value": "significantly inhibited"}]}]}
